Test results taken from ChEMBL document CHEMBL3259540, “Design, synthesis and molecular docking studies of novel N-benzenesulfonyl-1,2,3,4-tetrahydroisoquinoline-based triazoles with potential anticancer activity” (Eur J Med Chem, 2014).

Assays:
[1] = Cytotoxicity against human HuCCa1 cells after 48 hrs by MTT assay; type: functional, cell-based; conditions: HuCC-A1, 48 h
Method in brief: (§1)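 Adherent cells seeded at 10,000–20,000 per well and held 24 h at 37 °C in 5% CO2. Serial dilutions of compound were then added, with etoposide and/or doxorubicin as positive controls and DMSO as negative control. After 48 h of continuous exposure, survival was read by MTT. IC50 was the concentration giving 50% growth inhibition relative to the DMSO control.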

[2] = system: HepG2; test: Cytotoxicity against human HepG2 cells after 48 hrs by MTT assay; type: functional, cell-based; conditions: HepG2, 48 h; method in brief: as §1
[3] = system: A549; test: Cytotoxicity against human A549 cells after 48 hrs by MTT assay; type: functional, cell-based; conditions: A549, 48 h; method in brief: as §1
[4] = system: Vero; test: Cytotoxicity against african green monkey Vero cells after 4 days by GFP detection method; type: cell-based; conditions: Chlorocebus sabaeus, 96 h
Method in brief: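 Cells at 3.3 × 10^4 cells/mL were added to compounds prediluted in 0.5% DMSO. Plates were incubated 4 days at 37 °C in 5% CO2, and GFP fluorescence was read from the plate bottom.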

[5] = Cytotoxicity against human MOLT3 cells after 48 hrs by XTT assay; conditions: MOLT-3, 48 h
[6] = system: HepG2; test: Ratio of etoposide IC50 to compound IC50 for human HepG2 cells after 48 hrs by MTT assay; type: functional
[7] = system: HepG2; test: Ratio of doxorubicin IC50 to compound IC50 for human HepG2 cells after 48 hrs by MTT assay; type: functional

Structure (SMILES) | IC50 [1] | IC50 [2] | IC50 [3] | IC50 [4] | IC50 [5] | Ratio IC50 [6] | Ratio IC50 [7]
O=S(=O)(c1ccc(-n2cc(CO)nn2)cc1)N1CCc2ccccc2C1 | 51.4 µM | > 50 mg/L | > 50 mg/L | > 50 mg/L | > 50 mg/L | – | –
O=S(=O)(c1ccc(-n2cc(COc3ccccc3)nn2)cc1)N1CCc2ccccc2C1 | > 50 mg/L | 6.5 µM | > 50 mg/L | > 50 mg/L | > 50 mg/L | – | –
O=S(=O)(c1ccc(-n2cc(COc3ccc4ccccc4c3)nn2)cc1)N1CCc2ccccc2C1 | > 50 mg/L | 60.5 µM | > 50 mg/L | > 50 mg/L | > 50 mg/L | – | –
Cc1ccccc1OCc1cn(-c2ccc(S(=O)(=O)N3CCc4ccccc4C3)cc2)nn1 | > 50 mg/L | > 50 mg/L | 66.3 µM | > 50 mg/L | > 50 mg/L | – | –
Cc1ccc(OCc2cn(-c3ccc(S(=O)(=O)N4CCc5ccccc5C4)cc3)nn2)cc1 | > 50 mg/L | > 50 mg/L | > 50 mg/L | > 50 mg/L | > 50 mg/L | – | –
CC(=O)c1ccccc1OCc1cn(-c2ccc(S(=O)(=O)N3CCc4ccccc4C3)cc2)nn1 | 30.2 µM | 19.1 µM | 14.9 µM | > 50 mg/L | 21.9 µM | – | –
COC(=O)c1ccccc1OCc1cn(-c2ccc(S(=O)(=O)N3CCc4ccccc4C3)cc2)nn1 | 0.63 µM | 12.4 µM | 0.57 µM | 4.98 µM | 18.6 µM | – | –
O=Cc1ccc(OCc2cn(-c3ccc(S(=O)(=O)N4CCc5ccccc5C4)cc3)nn2)cc1 | > 50 mg/L | 5.27 µM | 59.1 µM | > 50 mg/L | > 50 mg/L | – | –
O=c1cc(OCc2cn(-c3ccc(S(=O)(=O)N4CCc5ccccc5C4)cc3)nn2)c2ccccc2o1 | 24.8 µM | > 50 mg/L | 25.3 µM | 28.6 µM | 80.8 µM | – | –
COc1cc2c(cc1OC)CN(S(=O)(=O)c1ccc(-n3cc(CO)nn3)cc1)CC2 | 72 µM | 31.8 µM | 41 µM | > 50 mg/L | > 50 mg/L | – | –
COc1cc2c(cc1OC)CN(S(=O)(=O)c1ccc(-n3cc(COc4ccccc4)nn3)cc1)CC2 | > 50 mg/L | 2.57 µM | > 50 mg/L | > 50 mg/L | > 50 mg/L | – | –
COc1cc2c(cc1OC)CN(S(=O)(=O)c1ccc(-n3cc(COc4ccc5ccccc5c4)nn3)cc1)CC2 | > 50 mg/L | 1.26 µM | > 50 mg/L | > 50 mg/L | 36.4 µM | – | –
COc1cc2c(cc1OC)CN(S(=O)(=O)c1ccc(-n3cc(COc4ccccc4C)nn3)cc1)CC2 | 39.7 µM | 1.48 µM | 27.2 µM | > 50 mg/L | > 50 mg/L | – | –
COc1cc2c(cc1OC)CN(S(=O)(=O)c1ccc(-n3cc(COc4ccc(C)cc4)nn3)cc1)CC2 | > 50 mg/L | 0.56 µM | > 50 mg/L | > 50 mg/L | > 50 mg/L | 53.9 | 1.4
COc1cc2c(cc1OC)CN(S(=O)(=O)c1ccc(-n3cc(COc4ccccc4C(C)=O)nn3)cc1)CC2 | > 50 mg/L | > 50 mg/L | > 50 mg/L | 37.2 µM | > 50 mg/L | – | –
COC(=O)c1ccccc1OCc1cn(-c2ccc(S(=O)(=O)N3CCc4cc(OC)c(OC)cc4C3)cc2)nn1 | 4.79 µM | 3.37 µM | 8.43 µM | 2.82 µM | 11.7 µM | – | –
COc1cc2c(cc1OC)CN(S(=O)(=O)c1ccc(-n3cc(COc4ccc(C=O)cc4)nn3)cc1)CC2 | 31.1 µM | 12.5 µM | 31.8 µM | > 50 mg/L | 34.1 µM | – | –
COc1cc2c(cc1OC)CN(S(=O)(=O)c1ccc(-n3cc(COc4ccc([N+](=O)[O-])cc4)nn3)cc1)CC2 | > 50 mg/L | > 50 mg/L | > 50 mg/L | > 50 mg/L | > 50 mg/L | – | –
COc1cc2c(cc1OC)CN(S(=O)(=O)c1ccc(-n3cc(COc4cc(C=O)ccc4OC)nn3)cc1)CC2 | 76.2 µM | 41.4 µM | 31.9 µM | > 50 mg/L | 5.82 µM | – | –
COc1cc2c(cc1OC)CN(S(=O)(=O)c1ccc(-n3cc(COc4ccc(C=O)cc4OC)nn3)cc1)CC2 | 40 µM | > 50 mg/L | > 50 mg/L | > 50 mg/L | 5.5 µM | – | –
COc1cccc2c1C(=O)c1c(O)c3c(c(O)c1C2=O)C[C@@](O)(C(=O)CO)C[C@@H]3O[C@H]1C[C@H](N)[C@H](O)[C@H](C)O1 [DOXORUBICIN] | 0.83 µM | – | – | – | – | – | –
Cc1c2ccncc2c(C)c2c1[nH]c1ccccc12 [ELLIPTECINE] | – | – | – | 1.94 µM | – | – | –
COc1cc([C@@H]2c3cc4c(cc3[C@@H](O[C@@H]3O[C@@H]5CO[C@@H](C)O[C@H]5[C@H](O)[C@H]3O)[C@H]3COC(=O)[C@H]23)OCO4)cc(OC)c1O [ETOPOSIDE] | – | – | – | – | 0.051 µM | – | –
